Results on nine compounds are retold here after ChEMBL document CHEMBL4808183, “Betulonic Acid Derivatives Interfering with Human Coronavirus 229E Replication via the nsp15 Endoribonuclease” (J Med Chem, 2021).

One may read the EC50 as the concentration giving half of the maximal effect. Usually CC50 stands for the concentration that lowers cell viability or growth by half. Read a low CC50 as greater toxicity to the cells.

Data set [1] in a line: Antiviral activity against Human coronavirus 229E infected in human embryonic lung fibroblast cells assessed as reduction in virus-induced cytopathic effect incubated for 5 days by microscopy. It counts as functional, cell-based. The following applies: 120 h. Summed up:
(§1)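 Confluent HEL cell cultures given serial compound dilutions together with HCoV-229E at MOI 100 and held 5 days at 35 °C. Virus-induced CPE was scored by microscopy. MTS reagent was then added and absorbance at 490 nm read 24 h later. EC50 was taken from the MTS or microscopic read-out and CC50 from MTS. SI = CC50/EC50, both by MTS. Mean ± SEM of three independent experiments.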

Data set [2] is described as follows: Antiviral activity against Human coronavirus 229E infected in human embryonic lung fibroblast cells assessed as reduction in virus-induced cytopathic effect incubated for 5 days by MTS cell viability assay. It counts as functional, cell-based. The following applies: 120 h. Summed up:
as §1
(In general: Protection from cytopathic effect is a common read-out in antiviral testing.)

Data set [3] concerns Herpes simplex virus unknown type. In words: Antiviral activity against Herpes simplex virus. It counts as functional.
For a further data set, the system named is Vaccinia virus. The data set is described as follows: Antiviral activity against Vaccinia virus. The following applies: Orthopoxvirus vaccinia. Type of data set: functional, organism-based.
The subject of the next data set is Human respirovirus 3. The data set is described as follows: Antiviral activity against Parainfluenza-3 virus. Type of data set: functional, organism-based.
The next data set deals with Influenza A virus. In words: Antiviral activity against Influenza virus. It counts as functional.
The test system of data set [4] is Vesicular stomatitis virus. In words: Antiviral activity against Vesicular stomatitis virus. It counts as functional, organism-based.
In another data set the test system is Reovirus sp. The data set is described as follows: Antiviral activity against Reovirus-1. Type of data set: functional, organism-based.
The subject of data set [5] is Respiratory syncytial virus. The data set is described as follows: Antiviral activity against Respiratory syncytial virus. It counts as functional, organism-based.
A further data set concerns Human adenovirus 2. In words: Antiviral activity against Adenovirus. It counts as functional.
Another data set relates to Yellow fever virus. In words: Antiviral activity against Yellow fever virus. It counts as functional, organism-based.
Another data set has as its system Punta Toro virus. In words: Antiviral activity against Punta Toro virus. Type of data set: functional, organism-based.
The nature of data set [6]: Selectivity index, ratio of CC50 for cytotoxicity against mock-infected human embryonic lung fibroblast cells incubated for 5 days by MTS assay to EC50 for antiviral activity against Human coronavirus 229E infected in human embryonic lung fibroblast cells assessed as reduction in virus-induced cytopathic effect incubated for 5 days by MTS cell viability assay. Type of data set: toxicity, cell-based. The following applies: time 5 day, read-out: Ratio CC50/EC50. Summed up:
as §1
(Formazan colour is commonly taken as a measure of viable cells.)

Data set [7] is described as follows: Cytotoxicity against mock-infected human embryonic lung fibroblast cells incubated for 5 days by MTS assay. It counts as cell-based. The following applies: time 5 day. Summed up: as §1
For data set [8], the system named is Human immunodeficiency virus. In words: Antiviral activity against HIV. It counts as functional, organism-based.
For the next data set, the system named is Coxsackievirus B4. In words: Antiviral activity against Coxsackie B4 virus. It counts as functional, organism-based.
The next data set concerns Sindbis virus. The data set is described as follows: Antiviral activity against Sindbis virus. It counts as functional, organism-based.

Activity calls are given as the source filed them. No cut-off for these calls is given here.

With `C=C(C)[C@@H]1CC[C@]2(C(=O)O)CC[C@]3(C)[C@H](CC[C@@H]4[C@@]5(C)Cc6nnn(CCc7c[nH]c8ccc(OC)cc78)c6C(C)(C)[C@@H]5CC[C@]43C)[C@@H]12`, the EC50 in data set [1] stood at 0.3 µM; in data set [2], 0.88 µM. Further, the outcome (in data set [3]; in the data set with Vaccinia virus; in the data set with Human respirovirus 3; in the data set on Influenza A virus; in data set [4]; in the data set on Reovirus sp.) was inactive. The outcome (in [5]; in the data set with Human adenovirus 2; with Yellow fever virus; in the data set with Punta Toro virus; in data set [8]; in the data set with Coxsackievirus B4) was inactive. Moreover, in the data set on Sindbis virus, the outcome was inactive. Also, in data set [6], the selectivity ratio at 120 h was 10. Further, the CC50 at 120 h in data set [7] worked out at 8.9 µM.
On to `C=C(C)[C@@H]1CC[C@]2(C(=O)O)CC[C@]3(C)[C@H](CC[C@@H]4[C@@]5(C)Cc6nnn(CCc7c[nH]c8ccccc78)c6C(C)(C)[C@@H]5CC[C@]43C)[C@@H]12`, for which the EC50 came to 0.24 µM in data set [1] and 0.56 µM in [2]. Besides, the result (in data set [3]; in the data set with Vaccinia virus; with Human respirovirus 3; with Influenza A virus; in data set [4]; in the data set on Reovirus sp.) was inactive. Moreover, the outcome (in [5]; in the data set with Human adenovirus 2; in the data set with Yellow fever virus; in the data set on Punta Toro virus; in data set [8]; in the data set on Coxsackievirus B4) was inactive. For the same compound, in the data set with Sindbis virus, the outcome was inactive. Moreover, the selectivity ratio at 120 h in data set [6] stood at 6. Half-maximal cytotoxicity in data set [7] (CC50 at 120 h) was put at 3.2 µM.
On to `C=C(C)[C@@H]1CC[C@]2(C(=O)O)CC[C@]3(C)[C@H](CC[C@@H]4[C@@]5(C)Cc6nnn(Cc7ccncc7)c6C(C)(C)[C@@H]5CC[C@]43C)[C@@H]12`, for which the EC50 is 2.4 µM in data set [1] and 2.5 µM in data set [2]. The outcome (in data set [3]; in the data set with Vaccinia virus; in the data set on Human respirovirus 3; in the data set on Influenza A virus; in data set [4]; in the data set with Reovirus sp.) was inactive. For the same compound, the outcome (in data set [5]; in the data set with Human adenovirus 2; with Yellow fever virus; in the data set with Punta Toro virus; in [8]; in the data set on Coxsackievirus B4) was inactive. Further, the result in the data set with Sindbis virus was inactive. Also, the selectivity ratio at 120 h in [6] is 7. Also, it took 17 µM to reach half-maximal cytotoxicity in data set [7] (CC50 at 120 h).
Regarding `C=C(C)[C@@H]1CC[C@]2(C(=O)O)CC[C@]3(C)[C@H](CC[C@@H]4[C@@]5(C)Cc6nnn(Cc7ccccc7)c6C(C)(C)[C@@H]5CC[C@]43C)[C@@H]12`, the EC50 stood at 0.71 µM in [1] and 0.85 µM in [2]. Further, the result (in data set [3]; with Vaccinia virus; with Human respirovirus 3; in the data set with Influenza A virus; in data set [4]; with Reovirus sp.) was inactive. Further, the outcome (in data set [5]; with Human adenovirus 2; with Yellow fever virus; in the data set with Punta Toro virus; in data set [8]; in the data set with Coxsackievirus B4) was inactive. Further, the result with Sindbis virus was inactive. Besides, the selectivity ratio at 120 h in data set [6] came to 14. The CC50 at 120 h in data set [7] stood at 12 µM.
For `C=C(C)[C@@H]1CC[C@]2(C(=O)O)CC[C@]3(C)[C@H](CC[C@@H]4[C@@]5(C)Cc6nnn(CCO)c6C(C)(C)[C@@H]5CC[C@]43C)[C@@H]12`, the EC50 was found to be 2.2 µM in data set [1] and 3.3 µM in data set [2]. For the same compound, the result (in data set [3]; in the data set on Vaccinia virus; in the data set with Human respirovirus 3; in the data set with Influenza A virus; in data set [4]; in the data set on Reovirus sp.) was inactive. Further, the outcome (in data set [5]; with Human adenovirus 2; with Yellow fever virus; with Punta Toro virus; in [8]; with Coxsackievirus B4) was inactive. Further, the outcome in the data set on Sindbis virus was inactive. Moreover, the selectivity ratio at 120 h in [6] is 1.5. This compound also had a CC50 at 120 h in [7] of 4.9 µM.
`C=C(C)[C@@H]1CC[C@]2(C(=O)O)CC[C@]3(C)[C@H](CC[C@@H]4[C@@]5(C)Cc6nnn(Cc7ccc8c(c7)OCO8)c6C(C)(C)[C@@H]5CC[C@]43C)[C@@H]12`: the figures for the EC50 in data set [1] and in [2] were 1.5 µM and 1.9 µM, respectively. The result (in [3]; with Vaccinia virus; with Human respirovirus 3; in the data set with Influenza A virus; in data set [4]; with Reovirus sp.) was inactive. The result (in [5]; in the data set on Human adenovirus 2; with Yellow fever virus; with Punta Toro virus; in [8]; with Coxsackievirus B4) was inactive. The result in the data set on Sindbis virus was inactive. Besides, in [6], the selectivity ratio at 120 h came out at 8. Besides, half-maximal cytotoxicity in [7] (CC50 at 120 h) was put at 15 µM.
As for `C=C(C)[C@@H]1CC[C@]2(C(=O)O)CC[C@]3(C)[C@H](CC[C@@H]4[C@@]5(C)Cc6nnn(Cc7ccc(N(C)C)cc7)c6C(C)(C)[C@@H]5CC[C@]43C)[C@@H]12`, the figures for the EC50 in [1] and in [2] were 0.51 µM and 0.54 µM, respectively. Also, the outcome (in data set [3]; in the data set with Vaccinia virus; in the data set with Human respirovirus 3; in the data set on Influenza A virus; in data set [4]; in the data set with Reovirus sp.) was inactive. The outcome (in data set [5]; in the data set on Human adenovirus 2; in the data set with Yellow fever virus; in the data set on Punta Toro virus; in [8]; with Coxsackievirus B4) was inactive. In the data set on Sindbis virus, the outcome was inactive. Besides, the selectivity ratio at 120 h in data set [6] was 31. Also, half-maximal cytotoxicity in data set [7] (CC50 at 120 h) was put at 16 µM.
Take `C=C(C)[C@@H]1CC[C@]2(C(=O)O)CC[C@]3(C)[C@H](CC[C@@H]4[C@@]5(C)Cc6nnn(Cc7cc(OC)cc(OC)c7)c6C(C)(C)[C@@H]5CC[C@]43C)[C@@H]12`: the figures for the concentration giving a half-maximal response (EC50) in data set [1] and in [2] were 1.6 µM and 2.4 µM, respectively. Besides, the result (in data set [3]; in the data set with Vaccinia virus; in the data set on Human respirovirus 3; in the data set on Influenza A virus; in data set [4]; with Reovirus sp.) was inactive. The result (in data set [5]; with Human adenovirus 2; with Yellow fever virus; in the data set with Punta Toro virus; in [8]; with Coxsackievirus B4) was inactive. For the same compound, the outcome in the data set on Sindbis virus was inactive. Besides, the selectivity ratio at 120 h in data set [6] is 7. This compound also registered a 50% cytotoxic concentration (CC50) at 120 h in [7] of 17 µM.
Regarding `C=C(C)[C@@H]1CC[C@]2(C(=O)O)CC[C@]3(C)[C@H](CC[C@@H]4[C@@]5(C)Cc6nnn(Cc7ccco7)c6C(C)(C)[C@@H]5CC[C@]43C)[C@@H]12`, the concentration for a half-maximal effect (EC50) was 1.1 µM in data set [1] and 2.6 µM in [2]. Also, the outcome (in data set [3]; with Vaccinia virus; with Human respirovirus 3; in the data set with Influenza A virus; in data set [4]; in the data set with Reovirus sp.) was inactive. Also, the result (in data set [5]; with Human adenovirus 2; in the data set on Yellow fever virus; in the data set on Punta Toro virus; in data set [8]; in the data set on Coxsackievirus B4) was inactive. In addition, the result with Sindbis virus was inactive. Further, the selectivity ratio at 120 h in [6] was determined as 8. The compound further registered a CC50 at 120 h in data set [7] of 20 µM.
